From ChEMBL document CHEMBL4513216, “Probing the Open Global Health Chemical Diversity Library for Multistage-Active Starting Points for Next-Generation Antimalarials” (ACS Infect Dis, 2020)

Assay: Toxicity liver stage against HepG2, at 10uM
Type: cell-based
Design: test concentration 10 uM, cell line HepG2-A16-CD81EGFP
Conditions: human, HepG2-A16-CD81EGFP cells; read-out: INHIBITION
Method in brief: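 Uninfected HepG2-A16-CD81EGFP cells, 3 × 10^3 per well, 1536-well, plated on prespotted compound at 10 μM final, parasite-free screening media added to match infected plates; puromycin 10 μM positive, DMSO 0.5% negative; run in parallel with 48 h PbLuc assay at 37 °C, 5% CO2; viability by CellTiter-Glo luminescence, normalized to controls.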

Structure (SMILES)	cytotoxicity at 10 µM
Cc1cc(Nc2nc(C)cs2)nc(C2CCCCN2CCO)n1 (stereo unspecified)	1.8%
COCC(NC1CCN(CC(C)C)CC1)c1ccnn1C (stereo unspecified)	4.22%
Cc1cnn(CC(C)NCc2csc(-c3cnn(C)c3)n2)c1 (stereo unspecified)	5.32%
CN1CCN(Cc2cn3c(n2)CN(Cc2ccccn2)CC3)CC1	-117%
CCn1ccnc1CNCC(c1ccc(C)s1)N1CCOCC1 (stereo unspecified)	6.41%
CCN(CC(=O)NC(C)C)C(=O)c1ccc(-c2ccsc2)nc1C	-0.908%
COCCNC(=O)N1CC(Cc2ccccc2F)C1	-6.4%
Cc1nn(CC(O)CN2CCc3ccccc3C2)c(=O)c2ccccc12 (stereo unspecified)	11.1%
Cc1cc(C[C@@H]2CCC[C@H]2NCc2cc(F)ccc2F)on1	-5.72%
CCc1cnc(CNC(=O)NCCCO)s1	-5.42%
CCN(CC1CCCN(CCc2cccc(OC)c2)C1)C(=O)CCSC (stereo unspecified)	10.5%
CN(C)c1ccc(C(=O)Nc2ccn(CCc3ccncc3)n2)cn1	-12.7%
CC(=O)N(Cc1c(F)cccc1F)C1CCCC1	-3.63%
Cn1cc(C[C@H]2[C@@H](O)CCN2C(=O)C2CCC2)cn1	-7.44%
Cc1nc[nH]c1CN1CCN(C(=O)C2(C)CC2)[C@H]2CS(=O)(=O)C[C@H]21	-4.76%
Cc1nc(CN(C)C2CCN(CCCOc3ccc(F)cc3)C2)no1 (stereo unspecified)	-8.27%
CNC(=O)COC1COC2(CCN(Cc3ccncc3F)CC2)C1 (stereo unspecified)	7.37%
COc1cccc(CCNC(=O)CCS(=O)(=O)C2CCCC2)c1	2.2%
CCC[C@H]1CN(S(C)(=O)=O)C[C@@H]1NC(=O)CCCn1ccnc1	4.47%
COc1cc(C(=O)O)ccc1OCC(=O)NC(C)c1ccc(F)cc1 (stereo unspecified)	-1.4%
CCNC(=O)NC(=O)CNc1cc(C#N)ccc1OCC	-19.7%
Cc1cccc(COC[C@@]23CCC[C@@H]2CN(S(=O)(=O)N(C)C)C3)n1	-6.87%
Cc1cccc(OCCN2CCN(Cc3cnn(CCO)c3)CC2)c1	-5.16%

Structure (SMILES)	cytotoxicity at 10 µM
COc1cc(CN2C[C@H](OC)[C@]3(CCCO3)C2)ccc1F	-7.61%
Cc1cc(C)cc(CCC(=O)NC(C)c2nnn[nH]2)c1 (stereo unspecified)	0.686%
Cc1cccc(C(=O)N2CCSCC2)c1NC(=O)c1ccsc1	3.85%
CCCN1CCC(Cc2nn3c(C(C)C)nnc3s2)CC1	-6.17%
CCc1nc(C)c(C(=O)N2CCNCC2C(=O)Nc2ccc(C)nc2)o1 (stereo unspecified)	-4%
CC(C)C1CN(C(=O)Nc2cnn(CC(F)F)c2)CCO1 (stereo unspecified)	8.52%
COc1ccc(NC(=O)N(CCO)Cc2ccsc2)c(OC)c1	12.2%
CCc1noc(CN(CCS(C)(=O)=O)C(C)(C)C)n1	-0.718%
CC(=O)N1CCN(c2cnccn2)CC(CO)C1 (stereo unspecified)	3.03%
N#Cc1cccnc1N1CCN(C(=O)CCC(=O)c2cccs2)CC1	-8.7%
Cc1ccc(CNC(=O)Cn2c(=O)c3cccnc3n2C)cc1F	-2.83%
c1cncc(OC[C@]23COC[C@H]2CN(Cc2ccsc2)C3)c1	14.7%
CCCn1nnnc1COC(=O)C1Cc2cc(Cl)ccc2O1 (stereo unspecified)	-5.68%
O=C(Cc1cnc(-c2c(Cl)cccc2Cl)s1)N1CCC2(CC1)OCCO2	-0.367%
CCn1ncc2c1CCCC2NCc1cscn1 (stereo unspecified)	-2.42%
c1cc(CNCc2cccc3c2OCCCO3)cc(Cn2cncn2)c1	8.1%
COCC1CN(C(=O)CS(C)(=O)=O)Cc2ncn(CC3CC3)c21 (stereo unspecified)	5.29%
CCOC(=O)CCC(=O)NC(C)c1ccc(NC(=O)CC)cc1 (stereo unspecified)	0.097%
Cc1nccn1CCCC(=O)N1CCCC(c2noc(C(C)C)n2)C1 (stereo unspecified)	-35.8%
Cc1nc(N(C)C)nc(N(C)CCc2ccncc2)c1C	1.37%
Cc1cnn(CC2CCCN2CC(=O)Nc2nc(C)cs2)c1 (stereo unspecified)	-6.26%
CSCc1noc(-c2ccc(C)c(N3CCNC3=O)c2)n1	-8.77%
Cc1nc(CCNC(=O)Nc2cc(C(F)(F)F)c[nH]c2=O)cs1	0.614%

Structure (SMILES)	cytotoxicity at 10 µM
CCN1CCC(CC(=O)NC[C@H]2CCc3ccccc3O2)CC1	-28.4%
CN(Cc1cccc(OC(F)F)c1)Cc1nc2c(cnn2C)c(=O)[nH]1	-0.438%
CN(Cc1ccsc1)C(=O)c1cc2c([nH]c1=O)CCC2	-12.4%
Cc1cccc(C(C(=O)N(C)CCc2cn[nH]c2)N(C)C)c1 (stereo unspecified)	-8.06%
Cc1ccc(CNC(=O)CN(CCC(N)=O)c2ccc(F)cc2)cc1	-2.62%
Cc1cc(NC(=O)CNc2ccc(Br)cc2F)on1	-28.1%
Cc1cccnc1NCCNC(=O)c1cnc(-c2ccccn2)nc1O	26.4%
Cc1nnc(NC(=O)NCc2ccc(N3CCNC(=O)C3)cc2)s1	-1.26%
Cn1cc(NC(=O)Nc2cccc3cccnc23)ccc1=O	-9.22%
CN(C)[C@@H]1CCN(C(=O)Cc2ccc(F)cc2)[C@H]1Cc1ccncc1	-84.7%
O=C(Cn1ccc2cc(Br)ccc21)NC[C@@H]1CCCN2CCCC[C@H]12	14.5%
Cc1nnc(C(C)NCC2(c3c(F)cccc3F)CCCC2)o1 (stereo unspecified)	0.511%
COc1cccn(C(C)C(=O)NC2CCCC2)c1=O (stereo unspecified)	5.32%
Cc1cc(C)c(CNC(=O)NCc2nnc3n2CCC3)c(=O)[nH]1	22.1%
CN1CCN(C2CCN(C(C(N)=O)c3ccccc3)CC2)C1=O (stereo unspecified)	-4.29%
CCNc1nc(C)c(C(=O)N(C)Cc2nc(-c3ccncc3)no2)s1	1.41%
CCN1C(=O)C[C@@H]2[C@@H]1CCN2S(=O)(=O)c1cccc(C)c1	1.29%
CCC(C(=O)NCc1ccncc1)N(c1ccc(F)cc1)S(C)(=O)=O (stereo unspecified)	-5.48%
CC(NC(=O)Nc1cccnc1N1CCCC1)c1ccncc1 (stereo unspecified)	-19.3%
CCN(C(C)=O)c1nc(CN2CCN(c3nccs3)CC2)cs1	-6.01%
CC(C)c1nc2n(n1)CC(NCc1cc3ccccc3o1)CC2 (stereo unspecified)	-3.61%
Cc1cc(-c2ccncc2)ccc1OCC(N)=O	18.1%
C=C(C)CN(CC)S(=O)(=O)c1c(F)cc(NC(C)=O)cc1F	-47.1%

Structure (SMILES)	cytotoxicity at 10 µM
CCN(CC)C1CCN(c2ncnc3c2CCN(C(=O)C2CC2)C3)C1 (stereo unspecified)	1.52%
O=C(c1scc2c1OCCO2)N1CCOC(Cc2cccc(F)c2)C1 (stereo unspecified)	4.78%
CCS(=O)(=O)N1CCOC2(CCCN(c3ccc(C)nn3)C2)C1 (stereo unspecified)	0.253%
Cc1cnc(C(=O)N2CCCN(c3nc(C)cs3)CC2)cn1	-8.81%
Cc1nc(N(C)C)nc(NCCc2c[nH]cn2)c1C	3.12%
COc1cc(N2CCC3(CC2)CN(C)C(=O)CO3)ncn1	6.5%
COCc1noc(C2(c3ccc(OC)cc3)CCOCC2)n1	-22.3%
Cn1c(C(=O)NC2CC2)nc2c1CCN(c1ncccn1)C2	-4.75%
O=C1CN(c2ccc(C(=O)N3CCc4ccccc43)cn2)CCN1	2.66%
Cc1cccc(SC2CCN(Cc3nc(CC4CC4)no3)CC2)c1	-6.51%
CC(Cc1ccco1)NC(=O)NCc1ncnn1C (stereo unspecified)	2.02%
CCCc1noc(C2CCN(S(=O)(=O)c3cccs3)CC2)n1	1.5%
Cc1cnn(C2CCCN(C(=O)c3c(C)oc4nc[nH]c(=O)c34)C2)c1 (stereo unspecified)	-6.62%
CCn1c(C)nnc1CN(C)C1CCN(Cc2nnc(C3CC3)o2)C1 (stereo unspecified)	-11.6%
CC(C)c1nccn1-c1cncc(C2CCCN(C3CCCCC3)C2)n1 (stereo unspecified)	-9.97%
Cc1csc(N2CCN(CC(=O)N3CCCC3)CC2C)n1 (stereo unspecified)	-0.456%
Cn1nnn(-c2ccc(NS(=O)(=O)c3ccc(Br)cc3)cc2)c1=O	-2.77%
Cc1nccc(CNC(=O)NC(c2ncc(C)s2)C2CC2)n1 (stereo unspecified)	-0.898%
COc1cccc(CN2C[C@H]3CC[C@H]2C3)c1OCCN1CCOCC1	0.101%
Cc1ccc(S(C)(=O)=O)cc1C(=O)NS(=O)(=O)c1cccs1	0.532%
Cc1nnc2n1CCN(Cc1ncc(-c3ccc(Cl)cc3)o1)C2	-17.7%
COCCC1CN(Cc2cn(CCC(N)=O)c3ccccc23)CCO1 (stereo unspecified)	-3.15%
Cc1ncccc1C(=O)NC1CC(=O)N(CC(F)(F)F)C1 (stereo unspecified)	1.2%

Structure (SMILES)	cytotoxicity at 10 µM
CS(=O)(=O)NCc1cc(-c2cc(F)cc(F)c2)nc(N2CCOCC2)n1	-9.24%
c1cncc(NCCCNC2CCSC2)c1 (stereo unspecified)	-3.62%
Cc1cnn(CCNCC(O)COc2ccc3ccccc3c2)c1 (stereo unspecified)	-6.31%
Cc1nc(-c2ccncc2)ncc1C(C)NC(=O)CN1CCOC1=O (stereo unspecified)	3.11%
O=C(C1CCCC1)N1CCO[C@@H]2CNC[C@@H]21	8.34%
CCOC(=O)C1CCCN(c2ccc(-c3nc(C)no3)cn2)C1 (stereo unspecified)	-3.74%
O=C(Cc1ccc2c(c1)OCC2)Nc1nc[nH]n1	-2.94%
Cc1cc2cc(C(=O)N3C[C@H](O)[C@]4(CCCO4)C3)ccc2o1	-10.9%
COc1cc(N2CCC3(CC2)C(c2ccncc2)CC(=O)N3C)ncn1 (stereo unspecified)	-107%
Cn1cnc(S(=O)(=O)N2C[C@H]3CN(Cc4cccnc4)C[C@H]3C2)c1	8.46%
CCc1cc(NCCS(=O)(=O)N(C)C)nc(N2CCOCC2)n1	1.44%
CN(Cc1ccccc1)CC(O)Cn1cnc2ccc(Br)cc2c1=O (stereo unspecified)	-9.04%
CC1CN(Cc2cccc(CNC3CCCC3)c2)CCO1 (stereo unspecified)	3.06%
C[C@H]1CN(C(=O)N(C)C)C[C@@]12CCN(c1ccsc1)C2=O	-73.1%
CC1(c2ccccc2)CCC(=O)N(CCN2CCCOC2=O)C1 (stereo unspecified)	-3.99%
COc1ccsc1C(=O)N1CCCC(n2cncn2)C1 (stereo unspecified)	4.6%
CCCN(C(=O)c1cccnc1)c1nc2c(s1)CCc1c-2cnn1C	5.05%
CN(Cc1ccc(N(C)C)cc1)C(=O)NCc1nnc2n1CCC2	-21%
CCN1CCOC(CNc2nccc(C(F)(F)F)n2)C1 (stereo unspecified)	5.31%
